Tested on: MS2 coat protein
Test: apparent Kd, MS2 coat protein; higher = weaker binding; RNA-MaP array; FMN 200 µM where present
Outline: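 Designs were transcribed by stalled E. coli RNA polymerase on Illumina sequencing-chip clusters. They were titrated with SNAP-549-labelled MS2 coat protein from 0.7 or 1.5 nM, doubling to 3 µM, without and then with constant ligand. Buffer: 100 mM Tris-HCl pH 7.5, 80 mM KCl, 4 mM MgCl2, BSA, DTT, yeast tRNA, Tween-20. Green signal was normalised to red-channel RNA signal and control-cluster median Fmax. Apparent Kd is the median of filtered per-cluster binding-curve fits.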

[1] = designed as: OFF switch for flavin mononucleotide, no ligand
[2] = ligand present: flavin mononucleotide, designed as: OFF switch for flavin mononucleotide
[3] = designed as: ON switch for flavin mononucleotide, no ligand
[4] = ligand present: flavin mononucleotide, designed as: ON switch for flavin mononucleotide

| Sequence | apparent Kd [1] | apparent Kd [2] | apparent Kd [3] | apparent Kd [4] |
| --- | --- | --- | --- | --- |
| GGAUGACAAAGUCAUCCAUAACGAACAUGAGGAUCACCCAUGUAGGAUAUGCAACUCAAAGAGUUGCAGAAGGACAUGUGCCUU | 34.6 nM | 273 nM | – | – |
| CAGUAAGUAUUGCGAGGGUAGGAGCAGGAUAUCCCAUUGGCCCUCACAUGAGGAUCACCCAUGUGGGAGAAGGGCUAUUACGUC | 9.11 nM | 22.5 nM | – | – |
| GGGUGACAUGAGGAUCACCCAUGUCAGGAUAUGCGCGCGCGCGCGAAAGUGUGUGUGUGUAGAAGGGACUGCCC | 49.6 nM | 81.2 nM | – | – |
| UUGGACGUCGUAGGAUAUGUAGGAUAUUCCUACAUGAGGAUCACCCAUGUUGACAUGGAAGAAGGAGAGAAGGACGAUGUCCAU | – | – | 308 nM | 354 nM |
| UAGAGCGCUUGAGGAUAUCGCUUUGUGAUGGUACUCAUGCUUGUUACAUGAGGAUCACCCAUGUGCGAGAAGGCAGGCCGUUAG | 59.3 nM | 12.6 nM | – | – |
| AUAUUGUGAGGAUAUGAACUUAGAAUCGAAAGAUACUAAGUUCAGAAGGCACAUGAGGAUCACCCAUGUUUCUC | 86 nM | 875 nM | – | – |
| GUUGGCUGAGGAUAUGCUUGCGUGCGUUUGUGUCGCGGGUGACAUGAGGAUCACCCAUGUAGAAGGUGGUCGGC | 1530 nM | 980 nM | – | – |
| GGAAAGUGAGGAUAUGGUAAUUUAAUUAUUAAUUAAUUAAUCCAGAAGGCACAUGAGGAUCACCCAUGUAAAGG | 35.9 nM | 61.4 nM | – | – |
| AGAAAACAUGAGGAUCACCCAUGUCAGGAUAUCUCCAAGGCUUAACAUCCAGCCCUGCAGAGAAGGGACGGGUG | 87.9 nM | 225 nM | – | – |
| GUUUAGUGAGGAUAUGUGGCAUAGAUCGAGCGCGGUCGGCUACAGAAGGCACAUGAGGAUCACCCAUGUUUCUC | 39.9 nM | 498 nM | – | – |
| CGCAACUCUUCACAUGUCAACAUGAGGAUCACCCAUGUAUUGAGAAGGAGGAAGAAGAGAGAUUCCUAGGAUAUCAGAGUUGCG | 6.75 nM | 6.08 nM | – | – |
| UGAAAUCAUGUAGGAUAUGCAUGGCGCAGCUACGCAGAAGGACAUGAGGAUCACCCAUGUUAUAGCUACCCAGUUCGGUGGCAA | 30.6 nM | 173 nM | – | – |
| UUCGGCGCAGGAUAUACAGUUCUGUGUUGAAUCGGCGCGGGACAUGAGGAUCACCCAUGUAGAAGGGUGUUGAA | 1160 nM | 578 nM | – | – |
| ACCUCACACGUCAGGAUAUGCCUGCGGAUAUGCGGGUAGAAGGGACAUGAGGAUCACCCAUGUCUUUCGUGAUU | 15.8 nM | 21.1 nM | – | – |
| ACCUGGACCACAGGAUAUCCCAAUGUUUUACAGGGAGAAGGGUGAGAGUAUGACAUGAGGAUCACCCAUGUUGUCCAGGCGGAA | – | – | 442 nM | 191 nM |
| AUUAUUUAGUGAGGAUAUACAGAUAAAGAGAUUGUAGAAGGCACUUUCCUCAGGACAUGAGGAUCACCCAUGUGUUAAUAAGAU | 72.5 nM | 267 nM | – | – |
| ACAUACAUUCGAGGAUAUCAGUGAACAUAUUAUUGAGAAGGCGAUAUUAUUUUUAAUCUUAUUUACAUGAGGAUCACCCAUGUU | – | – | 22.6 nM | 19.6 nM |
| CACAUGGUUACAGGAUAUGUUAGGUUGCUGUUUAUUGGAUAUUAAAUUAUUACAGAAGGGUAAUACAUGAGGAUCACCCAUGUG | – | – | 129 nM | 29.4 nM |
| UUGUUAGCAGGAUAUAUCCACGACCACAUGAGGAUCACCCAUGUGGCCGCUUGAGGUUGUAUAGAAGGGCUUUGUU | 13.8 nM | 14.3 nM | – | – |
| CUUUUGUGAGGAUAUUAGUAGUAUAUAAAUAAAAUUACUACUGAGAAGGCACAUGAGGAUCACCCAUGUUCCUC | 32.7 nM | 124 nM | – | – |
| CUUCAGUCACAGGAUAUGCUCAUCUAAUGAUGAGCAGAAGGGUGAACAUGAGGAUCACCCAUGUUUACGGUGGU | 621 nM | 487 nM | – | – |
| UGUCUAUUUGAAGGAUAUCUAAGCAUAAACCGGAGAGAAGGUCAAUUAUACAUGAGGAUCACCCAUGUUGAGAUUGAUGGGUUU | 16.2 nM | 18.4 nM | – | – |
| AGACUGAAGCAAGGAUAUUGUAAGGUUAUCGUACAAGAAGGUGCUGUUUAUGUCUCUUAACAUGAGGAUCACCCAUGUUUUAAA | – | – | 19.7 nM | 21.8 nM |

Source: the EternaBench riboswitch data
